Screens (PubChem BioAssay)
Rows were chosen to be rich in hits. Some 3.5% of all compounds tested hit in one or more screens of this group.
RGS4 block: RGS4 inhibitors, primary screen, cell-based, HEK293 M3R inducible RGS4, calcium flux; Regulator of G-protein signaling 4 (Homo sapiens), P49798; Fluo-4 calcium flux; active compounds read high; triggered by carbachol at its EC20; AID 463165, 2010; B-score at 10 µM; 310,000 compounds, 0.45% hits;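 active means B-score, a plate-corrected calcium signal, over three deviations above library mean, with baseline fluorescence within five deviations of library mean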;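 further: RGS4 expression induced by doxycycline in cells with stable M3 receptor; B-score is computed from the integrated fluorescence ratio over baseline after carbachol; higher B-score means a larger calcium signal and so more RGS4 inhibition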
Target sequence (P49798 whole entry, looked up): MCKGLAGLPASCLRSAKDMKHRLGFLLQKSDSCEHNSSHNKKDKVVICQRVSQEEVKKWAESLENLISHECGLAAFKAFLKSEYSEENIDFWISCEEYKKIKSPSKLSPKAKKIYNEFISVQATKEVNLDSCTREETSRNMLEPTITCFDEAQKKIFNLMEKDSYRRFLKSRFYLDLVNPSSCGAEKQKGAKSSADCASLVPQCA
MrgX1 allo act: positive allosteric modulators of MrgX1, primary screen, HEK293 cells, Fluo-4 calcium flux; B-score at 10 µM; FDSS; active compounds read high; AID 588675, 2011; 310,000 compounds, 0.63% hits; Mas-related G-protein coupled receptor member X1 (Homo sapiens), Q96LB2;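 active means plate-corrected calcium response at least 3 library SD above typical, normal starting fluorescence, not activating the receptor alone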;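 further: compound read alongside a low EC10 to EC30 dose of BAM8-22 agonist; peak minus trough fluorescence over baseline measured at the second addition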
Target sequence (Q96LB2 whole entry, looked up): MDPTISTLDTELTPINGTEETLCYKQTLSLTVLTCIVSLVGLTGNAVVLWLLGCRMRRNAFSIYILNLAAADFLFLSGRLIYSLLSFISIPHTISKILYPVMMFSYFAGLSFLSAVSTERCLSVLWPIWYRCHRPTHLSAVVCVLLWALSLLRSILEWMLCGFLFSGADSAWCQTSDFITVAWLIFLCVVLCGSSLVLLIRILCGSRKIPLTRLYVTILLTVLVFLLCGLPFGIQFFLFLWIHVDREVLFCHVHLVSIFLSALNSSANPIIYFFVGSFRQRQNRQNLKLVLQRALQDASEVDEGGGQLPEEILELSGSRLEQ
RGS4 pot: RGS4 potentiators or activators, primary screen, cell-based, HEK293 M3R inducible RGS4, calcium flux; B-score at 10 µM; 310,000 compounds, 0.92% hits; AID 463111, 2010; carbachol calcium flux Fluo4; active compounds read low;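 active means B-score of the integrated calcium signal more than 4 SD below the library mean, with starting fluorescence not abnormally high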;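 further: negative B-score means reduced calcium response which marks RGS4 activation or potentiation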
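Assay system: HEK293 FlpIn-TREx cells, stable M3R, doxycycline-inducible RGS4 / Probe or stimulus: carbachol, ECmax concentration / Times: overnight RGS4 induction, 30 min dye load 37 °C, 20 min compound RT / Signal: kinetic calcium fluorescence imaging with Fluo4-AM dye, 2 µM / Measure: Agonist-evoked peak-minus-minimum fluorescence over baseline, integrated ratio, B score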
MrgX1 antag: antagonists of human MrgX1 receptor, primary screen, HEK293 cells, Fluo-4 calcium flux. Mas-related G-protein coupled receptor member X1 (Homo sapiens), Q96LB2. BAM8-22 antagonism; active compounds read low. B-score at 10 µM. 310,000 compounds, 1.3% hits. AID 588676, 2011;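 active means calcium-response B-score plate-corrected more than 3 library SD below zero, starting fluorescence within 5 deviations, no agonist response on first addition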;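 further: peak minus trough fluorescence over baseline after final BAM8-22 challenge near maximal dose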
MrgX1 ag: agonists of human MrgX1 receptor, primary screen, HEK293 cells, Fluo-4 calcium flux. Mas-related G-protein coupled receptor member X1 (Homo sapiens), Q96LB2. Fluo-4 calcium fluorescence, agonist mode; active compounds read high. B-score at 10 µM. 310,000 compounds, 0.44% hits. AID 588627, 2011;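 active means calcium response B-score plate-corrected fluorescence ratio at least 3 library SD, with starting fluorescence B-score inside 5 SD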
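Material: MrgX1-expressing HEK293 cells; input: 15,000 cells per well; doses: test compound given as first of three sequential additions; schedule: overnight plating before 1 h dye loading; technique: Fluo-4 NW calcium-flux fluorescence, kinetic read; evaluation: baseline-normalised fluorescence change ratio, B-scored; control set: plate-wise positive and negative controls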
RGS4 block valid: enhanced carbachol calcium response, M3R/RGS4 cells, RGS4 inhibitor project, cell-based, validation screen, HEK293 M3R/RGS4, calcium flux. shares compounds with RGS4 block. carbachol calcium Fluo-4 fluorescence; carbachol added at its EC20; 0 = buffer wells, 100 = carbachol control. calcium response, % at 10 µM. 1,700 compounds, 65% hits. AID 492999, 2010;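 active means duplicate-averaged calcium response above the buffer-only control mean plus 5 SD of those controls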;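 further: integrated fluorescence ratio F max minus min over baseline F0; higher response in RGS4-induced cells means RGS4 inhibition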
M3R Ca ctr: carbachol calcium response in non-induced M3R cells, confirmation, counter-screen for RGS4 inhibitor project, cell-based, HEK293 M3R | shares compounds with RGS4 block | carbachol calcium Fluo-4; submaximal (EC20) carbachol stimulus; buffer wells 0%, carbachol control wells 100% | activity (percent), % at 10 µM | 1,900 compounds, 20% hits; call rule not given here;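 further: RGS4 induction absent so cells express M3R without RGS4; higher means more calcium signal and flags a non-specific hit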
M3R basal Ca ctr: second counter-screen for RGS4 inhibitors: non-induced cells without carbachol. 1,900 compounds, 22% hits. calcium response (agonist-mode artifact), % at 10 µM. HEK293 M3R/RGS4 non-induced, Fluo-4 calcium, no carbachol; normalised: buffer wells 0%, carbachol wells 100%. shares compounds with RGS4 block. AID 493001;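 active means duplicate-averaged calcium rise in uninduced cells above buffer wells' mean plus 5 SD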
Each line names hits and unclear results; the compound was inactive in the other large screens (follow-up assays come after a bar, where shown).

COc1cccc(/C=N/NC(=O)CNC(=O)c2ccc(S(=O)(=O)N3CCCC3)cc2)c1OC	none
Nn1c(SCc2cccc3ccccc23)nnc1-c1ccco1	none
CCCCn1c(SCC(=O)NCc2ccco2)nc2ccc(N3CCOCC3)cc2c1=O	RGS4 block 5.01 | RGS4 block valid inactive | M3R Ca ctr inactive | M3R basal Ca ctr inactive
Cc1ccc(-c2nc(NCc3cccnc3)c3ccccc3n2)cc1	none | RGS4 block valid inactive | M3R Ca ctr inactive | M3R basal Ca ctr inactive
O=C(OCc1nnc(-c2ccccc2)o1)c1cn(-c2ccccc2)nc1-c1ccccc1	none
COc1ccc(C(=O)O)cc1NC(=S)NC(=O)c1ccc(-c2ccc(Cl)cc2)o1	RGS4 block 4.8 (no result: MrgX1 allo act, MrgX1 antag, MrgX1 ag) | RGS4 block valid inactive | M3R Ca ctr inactive | M3R basal Ca ctr inactive
CC(/C=N/NC(=O)c1n[nH]c2c1CCC2)=C\c1ccccc1	none | RGS4 block valid inactive | M3R Ca ctr inactive | M3R basal Ca ctr inactive
CCOc1cc(/C=C2/C(=O)NN(c3cccc(Cl)c3)C2=O)ccc1O	RGS4 block 5.7 | RGS4 block valid 5.0% | M3R Ca ctr inactive | M3R basal Ca ctr 20%
O=C(c1cc(COc2ccc(F)cc2Cl)on1)N1CCCCC1c1cccnc1 (stereo unspecified)	none
CC(C)[C@H](NC(=O)c1ccccc1Cl)C(=O)OCc1cc([N+](=O)[O-])cc2c1OCOC2	none
O=c1[nH]c2ccc(Cl)cc2c(-c2ccccc2)c1N1CCN(c2ccccn2)CC1	RGS4 block 7.5 | RGS4 block valid 17% | M3R Ca ctr inactive | M3R basal Ca ctr inactive
CCOC(=O)C1(Cc2ccc(Cl)cc2)CCN(C(C)Cc2ccc(O)c(OC)c2)CC1 (stereo unspecified)	none
Cc1cc(N2CCOCC2)n2ncc(-c3ccccc3)c2n1	none
O=C(CSc1nnc(SCc2ccccc2Cl)s1)N/N=C/c1c[nH]c2ccccc12	RGS4 block 6.8 | RGS4 block valid 14% | M3R Ca ctr inactive | M3R basal Ca ctr inactive
CCCCn1c(=O)[nH]c(=O)c2c1nc(Cn1ncc(Cl)c(Cl)c1=O)n2CCC	RGS4 block 21.1 | RGS4 block valid 33.5% | M3R Ca ctr 56.5% | M3R basal Ca ctr inactive
CCOc1cc(-c2ccc(N)c(OCC)c2)ccc1N	none
COc1ccc(-c2cn(CCO)c(-c3ccc(Cl)nc3)n2)cc1	none (no result: RGS4 block, RGS4 pot)
CCOC(=O)[C@@H]1[C@H]2COc3ccc(Br)cc3[C@@H]2N2C(=O)N(c3cccc(Cl)c3)C(=O)[C@]12C	none | RGS4 block valid inactive | M3R Ca ctr inactive | M3R basal Ca ctr inactive
Cc1ccc(-n2c(O)c(/C=C3/C(c4ccccc4)=Nc4ccccc43)c(=O)[nH]c2=O)cc1	RGS4 block 9.78, MrgX1 ag 29 | RGS4 block valid 5.0% | M3R Ca ctr inactive | M3R basal Ca ctr 49.0%
Clc1ccc(Sc2cc(N3CCOCC3)nc(-c3ccccc3)n2)cc1	RGS4 block 7.7 | RGS4 block valid 14% | M3R Ca ctr inactive | M3R basal Ca ctr inactive
O=[N+]([O-])c1ccc2ccn(C3OCC(O)C(O)C3O)c2c1 (stereo unspecified)	none
Cc1c(NC(=O)C(C)OC(=O)c2cc(Cl)ccc2O)c(=O)n(-c2ccccc2)n1C (stereo unspecified)	none
O=C1CCC([N+](=O)[O-])C(c2cc(Br)ccc2F)N1 (stereo unspecified)	none
Cc1ccc(/C=N/NC(=O)Cc2c[nH]c3ccccc23)c(C)c1	RGS4 block 6.9 | RGS4 block valid 31.0% | M3R Ca ctr inactive | M3R basal Ca ctr 42.0%
O=S(=O)(Nc1ccc2c(c1)OCO2)c1cccs1	none
O=C(CCN1Cc2ccccc2C1)c1ccc2c(c1)OCCO2	RGS4 block 17 | RGS4 block valid 95% | M3R Ca ctr inactive | M3R basal Ca ctr 23%
COc1ccc(-n2ncc(C(=O)NC3CC3)c2C2CCN(C(=O)OC(C)(C)C)CC2)cc1	none
CCCOc1ccc(/C=c2\sc3nc(-c4ccco4)nn3c2=O)cc1OCC	none | RGS4 block valid inactive | M3R Ca ctr inactive | M3R basal Ca ctr 154%
COc1ccc(-c2cc(C(=O)N(C)Cc3cccc(OC)c3OC)c3ccccc3n2)cc1OC	none
COC(=O)c1ccc(N2NC(=O)/C(=C/c3ccc(OC)c(OC)c3)C2=O)cc1	RGS4 block 6.2 | RGS4 block valid 20% | M3R Ca ctr 40% | M3R basal Ca ctr inactive
O=C(/C(=C/O)N=Nc1ccccc1)c1ccc(Cl)cc1	RGS4 block 8.67 | RGS4 block valid 63.5% | M3R Ca ctr 78.5% | M3R basal Ca ctr inactive
Oc1ccc(-c2csc(-c3cccnc3)n2)cc1O	none
O=C(/C=C/NNC(=O)c1ccccc1)c1ccccc1	none | M3R Ca ctr inactive | M3R basal Ca ctr inactive
O=C1Nc2ccccc2C1=Nc1cccc(Cl)c1	RGS4 block 41, MrgX1 ag 51 | RGS4 block valid 28% | M3R Ca ctr 54% | M3R basal Ca ctr 16%
CCOC(=O)c1sc(N2C(=O)C(O)=C(C(=O)c3ccco3)C2c2cccc([N+](=O)[O-])c2)nc1C (stereo unspecified)	none | RGS4 block valid inactive | M3R Ca ctr inactive | M3R basal Ca ctr inactive
N#Cc1c(-c2ccccc2Cl)noc1/C=C/Nc1ccc(C(=O)O)cc1	none | M3R Ca ctr inactive | M3R basal Ca ctr inactive
CCOc1ccc(NCc2nnc(SCc3ccc(Cl)cc3)n2-c2ccccc2)cc1	none | M3R Ca ctr inactive | M3R basal Ca ctr inactive
CCCSc1ccc(C(=O)Nc2ccc(F)cc2F)cn1	none
O=C(CSCc1cccc(Br)c1)NC1CC1	none
O=C(N/N=C/c1c[nH]c2ccccc12)c1cc(-c2ccc(-c3ccccc3)cc2)n[nH]1	none
N#Cc1c(N)n(-c2ccccc2)c(=O)c2cc([N+](=O)[O-])ccc12	none
CCOC(=O)c1cnc(SC)nc1Oc1cccc(NS(=O)(=O)c2ccccc2)c1	none
Oc1ccc(Br)cc1/C=N/n1c(C2CCCCC2)n[nH]c1=S	RGS4 block 5.7 | RGS4 block valid 5.0% | M3R Ca ctr inactive | M3R basal Ca ctr inactive
